Measurements reported in PubChem BioAssay AID977617 (Broad Institute, 2014).
“And” between values parts separate entries of the source, which are not always exact repeats. Equal values may be shown once. The source made the active and inactive calls.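 Rule for the calls: active = cell killing, with a fitted half-maximal concentration at or below twice the top valid dose tested; inconclusive = flat fit with a moderate signal drop, or a poor fit; inactive = effect in the rising direction, plus the rest.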

system: not listed separately; experiment: viability loss in A549 lung cancer cells – cell-based, CellTiter-Glo luminescence, dry powder, set 13, cytotoxicity control, dose response (AID 977617); conditions: A549 viability, CellTiter-Glo ATP luminescence, 72 h; at 26 µM (top of the series)
Procedure, shortened: (§1)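 Material: A549 cells | Medium: DMEM, 10% FBS | Schedule: 24 h settling, 72 h 37 °C exposure, 5 min reagent | Signal: CellTiter-Glo ATP luminescence | Read-out: ATP signal as viability surrogate, signal drop meaning cytotoxicity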

| SMILES | activity change, negative = cytotoxicity |
| --- | --- |
| C[C@H]1CN([C@@H](C)CO)S(=O)(=O)c2ccc(Br)cc2O[C@H]1CN(C)Cc1ccc(-c2ccccc2)cc1 | -3.47% (inactive) |
| COc1ccc(-c2ccc3c(c2)O[C@@H](CN(C)Cc2ccc(-c4ccccc4)cc2)[C@@H](C)CN([C@@H](C)CO)S3(=O)=O)cc1 | -11.8% (inactive) |
| C[C@@H](O)C#Cc1ccc2c(c1)O[C@@H](CN(C)S(=O)(=O)c1ccc(-c3ccccc3)cc1)[C@@H](C)CN([C@@H](C)CO)S2(=O)=O | 0.446% (inactive) |
| C[C@@H](O)C#Cc1ccc2c(c1)O[C@@H](CN(C)C(=O)c1ccc(-c3ccccc3)cc1)[C@@H](C)CN([C@@H](C)CO)S2(=O)=O | -7.04% (inactive) |
| CO[C@H]1CN(C)C(=O)c2ccc(NC(=O)c3ccc(F)cc3)cc2OC[C@H](C)N(C(=O)c2ccc(F)cc2)C[C@@H]1C | 2.69% (inactive) |
| C[C@@H](O)C#Cc1ccc2c(c1)O[C@@H](CN(C)Cc1cccnc1)[C@@H](C)CN([C@@H](C)CO)S2(=O)=O | -0.989% (inactive) |
| C[C@H](O)C#Cc1ccc2c(c1)O[C@@H](CN(C)Cc1ccc(-c3ccccc3)cc1)[C@@H](C)CN([C@H](C)CO)S2(=O)=O | 12.2% (inactive) |
| C[C@@H](O)C#Cc1ccc2c(c1)O[C@@H](CN(C)Cc1ccncc1)[C@@H](C)CN([C@@H](C)CO)S2(=O)=O | -7.94% (inactive) |
| CNC[C@@H]1Oc2cc(Br)ccc2S(=O)(=O)N([C@@H](C)CO)C[C@@H]1C | -12.1% (inactive) |

system: A549 viability, CellTiter-Glo ATP luminescence, 72 h; experiment: as above; conditions: not given
Procedure, shortened: as §1

| SMILES | AC50 |
| --- | --- |
| C[C@H](O)C#Cc1ccc2c(c1)O[C@@H](CN(C)Cc1ccc(-c3ccccc3)cc1)[C@H](C)CN([C@@H](C)CO)S2(=O)=O | 26.1 µM |
| C[C@@H](O)C#Cc1ccc2c(c1)O[C@H](CN(C)Cc1ccc(-c3ccccc3)cc1)[C@@H](C)CN([C@@H](C)CO)S2(=O)=O | 19.4 µM |
| Cc1ccccc1-c1ccc(CN(C)C[C@@H]2Oc3cc(C#C[C@@H](C)O)ccc3S(=O)(=O)N([C@@H](C)CO)C[C@@H]2C)cc1 | 16.7 µM |
| COc1cccc(-c2ccc(CN(C)C[C@@H]3Oc4cc(C#C[C@@H](C)O)ccc4S(=O)(=O)N([C@@H](C)CO)C[C@@H]3C)cc2)c1 | 15.2 µM |
| C[C@@H]1CN([C@@H](C)CO)S(=O)(=O)c2ccc(C#C[C@@H](C)O)cc2O[C@H]1CN(C)Cc1ccc(-c2ccccc2)cc1 | 26.1 µM |
| C[C@H](O)C#Cc1ccc2c(c1)O[C@H](CN(C)Cc1ccc(-c3ccccc3)cc1)[C@@H](C)CN([C@@H](C)CO)S2(=O)=O | 6 µM |
| COc1ccccc1-c1ccc(CN(C)C[C@@H]2Oc3cc(C#C[C@@H](C)O)ccc3S(=O)(=O)N([C@@H](C)CO)C[C@@H]2C)cc1 | 12.9 µM |
| C[C@@H](O)C#Cc1ccc2c(c1)O[C@@H](CN(C)Cc1ccc(-c3ccccc3)cc1)[C@@H](C)CN([C@@H](C)CO)S2(=O)=O | 17.7 µM and 19 µM |
| C[C@H](O)C#Cc1ccc2c(c1)O[C@@H](CN(C)Cc1ccc(-c3ccccc3)cc1)[C@H](C)CN([C@H](C)CO)S2(=O)=O | 22.1 µM |
| C[C@H](O)C#Cc1ccc2c(c1)O[C@@H](CN(C)Cc1ccc(-c3ccccc3)cc1)[C@@H](C)CN([C@@H](C)CO)S2(=O)=O | 22.6 µM |
| COc1ccc(-c2ccc(CN(C)C[C@@H]3Oc4cc(C#C[C@@H](C)O)ccc4S(=O)(=O)N([C@@H](C)CO)C[C@@H]3C)cc2)cc1 | 14.1 µM |
| C[C@@H](O)C#Cc1ccc2c(c1)O[C@@H](CN(C)Cc1ccc(-c3ccc(Cl)cc3)cc1)[C@@H](C)CN([C@@H](C)CO)S2(=O)=O | 9.62 µM |
| C[C@H](O)C#Cc1ccc2c(c1)O[C@H](CN(C)Cc1ccc(-c3ccccc3)cc1)[C@@H](C)CN([C@H](C)CO)S2(=O)=O | 19.4 µM |
| C[C@@H](O)C#Cc1ccc2c(c1)O[C@@H](CN(C)Cc1ccc(-c3ccccc3Cl)cc1)[C@@H](C)CN([C@@H](C)CO)S2(=O)=O | 14.4 µM |
| C[C@H]1CN([C@@H](C)CO)S(=O)(=O)c2ccc(C#CC(C)(C)O)cc2O[C@H]1CN(C)Cc1ccc(-c2ccccc2)cc1 | 19.9 µM |
| C[C@H](CO)N1C[C@H](C)[C@@H](CN(C)Cc2ccc(-c3ccccc3)cc2)Oc2cc(C#C[C@@H](C)O)ccc2S1(=O)=O | 27.1 µM |
| Cc1cccc(-c2ccc(CN(C)C[C@@H]3Oc4cc(C#C[C@@H](C)O)ccc4S(=O)(=O)N([C@@H](C)CO)C[C@@H]3C)cc2)c1 | 15 µM |
| C[C@@H](O)C#Cc1ccc2c(c1)O[C@@H](CN(C)Cc1ccc(-c3cccc(Cl)c3)cc1)[C@@H](C)CN([C@@H](C)CO)S2(=O)=O | 14.1 µM |
| Cc1ccc(-c2ccc(CN(C)C[C@@H]3Oc4cc(C#C[C@@H](C)O)ccc4S(=O)(=O)N([C@@H](C)CO)C[C@@H]3C)cc2)cc1 | 15.7 µM |
